# Screening results (PubChem)
# TRPC4 potent = TRPC4 (mouse) allosteric potentiation | AID 2227 | HEK293 TRPC4beta/mu-opioid, DAMGO EC20, Fluo-4 Ca2+ flux; stronger effect = higher value | hit rate 0.42% among 310,000 | Q9QUQ5 | B-score at 10 µM;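 active = B-score of calcium response area above 5 SD of library B-scores, with initial fluorescence ratio within 5 SD of library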;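 note: B-score of integrated fluorescence ratio over time as area under calcium response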
# TRPC6 act = activators of mouse TRPC6 channel. Q61143. B-score at 10 µM. HEK293-TRPC6 membrane potential dye fluorescence; stronger effect = higher value. hit rate 0.13% among 310,000. AID 2550;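 active = B-score of the integrated fluorescence ratio above library mean plus 3 SD, and starting fluorescence ratio within library mean plus 5 SD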;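 note: higher score means more depolarization so channel activation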
# Target sequence (Q61143 whole entry, looked up): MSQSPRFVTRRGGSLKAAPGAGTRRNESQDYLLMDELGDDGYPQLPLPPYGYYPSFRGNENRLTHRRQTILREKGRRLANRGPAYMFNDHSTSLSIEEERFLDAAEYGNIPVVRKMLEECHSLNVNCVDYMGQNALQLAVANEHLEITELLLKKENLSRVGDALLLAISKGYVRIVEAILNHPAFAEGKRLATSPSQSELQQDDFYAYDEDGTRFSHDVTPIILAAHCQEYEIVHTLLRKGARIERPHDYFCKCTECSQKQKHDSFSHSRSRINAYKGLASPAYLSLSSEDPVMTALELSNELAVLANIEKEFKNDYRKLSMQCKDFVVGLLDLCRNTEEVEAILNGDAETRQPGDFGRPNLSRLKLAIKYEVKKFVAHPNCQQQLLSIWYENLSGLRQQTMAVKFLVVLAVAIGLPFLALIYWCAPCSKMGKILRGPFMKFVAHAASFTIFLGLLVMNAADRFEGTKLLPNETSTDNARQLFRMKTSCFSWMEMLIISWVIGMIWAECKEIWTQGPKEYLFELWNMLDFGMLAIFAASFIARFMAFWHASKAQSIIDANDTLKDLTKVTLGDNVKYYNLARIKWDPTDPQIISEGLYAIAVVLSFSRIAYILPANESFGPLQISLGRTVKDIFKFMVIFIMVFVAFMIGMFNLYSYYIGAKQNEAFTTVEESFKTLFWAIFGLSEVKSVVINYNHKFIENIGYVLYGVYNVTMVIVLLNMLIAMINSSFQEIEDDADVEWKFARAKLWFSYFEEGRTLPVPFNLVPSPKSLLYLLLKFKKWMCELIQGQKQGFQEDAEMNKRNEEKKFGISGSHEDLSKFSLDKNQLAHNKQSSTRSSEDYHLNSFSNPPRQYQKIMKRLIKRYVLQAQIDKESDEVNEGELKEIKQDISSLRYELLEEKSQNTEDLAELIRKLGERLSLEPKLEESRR
# TRPC4 block = inhibitors of mouse TRPC4 channel; B-score at 10 µM; HEK293 TRPC4beta/mu-opioid, DAMGO-evoked Fluo4 calcium flux; stronger effect = lower value; hit rate 0.39% among 300,000; Q9QUQ5; AID 2247;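 active = B-score over 3 SD under the library average, no early fluorescence shift, positive overall ratio signal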
#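 Test system – stable TRPC4beta/mu-opioid receptor HEK293 cells · Probe or stimulus – DAMGO, a submaximal dose followed by a maximal one · Dosing – one concentration per compound · Signal – Fluo4 calcium fluorescence by kinetic imaging, 5 s 1 Hz baseline · Evaluation – per-well B score of integrated baseline-normalized Fluo4 ratio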
# TRPC6 inhibitor = inhibitors of mouse TRPC6 channel | HEK293-TRPC6, membrane potential dye, ACh-evoked depolarization; stronger effect = lower value | hit rate 1.1% among 310,000 | B-score at 10 µM | Q61143 | AID 2553;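 active = B-score under library mean minus 3 SD, initial fluorescence not abnormally high, positive integrated signal ratio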;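 note: B-score derived from integrated fluorescence ratio over the kinetic read; more negative B-score means stronger inhibition of depolarization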
# TRPC4 act = TRPC4 (mouse) channel activation; HEK293 TRPC4beta/mu-opioid, Fluo4 calcium fluorescence; stronger effect = higher value; B-score at 10 µM; hit rate 0.49% among 310,000;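 active = B-score above 5 SD of library B-scores, and initial fluorescence ratio not above library mean plus 5 SD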;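 note: positive B-score marks a calcium rise read as TRPC4 activation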
#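 Incubation: 45 min room-temperature Fluo4 loading, 110 s read / System: HEK293 cells stably co-expressing mouse TRPC4beta and mu-opioid receptor / Signal: Fluo4 fluorescence, kinetic / Control set: buffer (low) and maximal DAMGO (high) / Measure: integrated baseline-normalised fluorescence ratio, converted to per-well B score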
# TRPC4 spec 2 = second check of whether TRPC6 inhibitors also affect mouse TRPC4 | inhibition, % at 10 µM | HEK293 TRPC4/MOR, membrane potential dye fluorescence; channel activated by saturating DAMGO dose | shares compounds with TRPC6 inhibitor | hit rate 42% among 920;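 active = compounds whose fluorescence signal differed from control wells by over 3 SD, either direction, in both duplicate plates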
# TRPC4 spec = mouse TRPC4 off-target activity of TRPC6 inhibitors; shares compounds with TRPC6 inhibitor; HEK293 TRPC4/mu-opioid, membrane potential fluorescence; activity change, negative = inhibition, % at 10 µM; hit rate 61% among 920; AID 2777;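 active = rise or fall in signal beyond 3 SD of buffer-only wells in both replicate plates, either sign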;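 note: integrated kinetic ratio of fluorescence range over baseline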
# HEK293 MPD ctr 2-1 = parental HEK293 nonspecific activity of TRPC6 inhibitors, second screen; hit rate 31% among 920; AID 2779; shares compounds with TRPC6 inhibitor; signal change vs control, % at 10 µM; parental HEK293 membrane potential dye fluorescence; maximal acetylcholine challenge after compound addition;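 active = membrane potential signal moving either way by over 3 SD of the maximum-effect control, in both duplicate plates, meaning non-specific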
# HEK293 MPD ctr-1 = counter-screen for TRPC6 inhibitors: effect in parental HEK293 cells; shares compounds with TRPC6 inhibitor; parental HEK293 membrane potential dye fluorescence; membrane potential signal change, % at 10 µM; hit rate 60% among 920; AID 2780;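 active = membrane potential signal shifting up or down by more than 3 SD of buffer-only wells, on both duplicate plates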
# HEK293 MPD ctr-2 = counter-screen for TRPC6 modulators: effect in parental HEK293 cells | shares compounds with TRPC6 inhibitor | membrane potential dye fluorescence | membrane potential signal change, % at 10 µM | hit rate 51% among 2,400 | AID 488924;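 active = membrane potential signal moves up or down beyond 5 SD from buffer-only wells, on both duplicate plates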
# HEK293 MPD ctr 2-2 = second counter-screen for TRPC6 modulators: effect in parental HEK293 cells; shares compounds with TRPC6 inhibitor; membrane potential dye fluorescence; after compound, maximal acetylcholine stimulation; inhibition, % at 10 µM; hit rate 14% among 2,400; AID 488926;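 active = membrane potential signal drops by more than 5 SD from the mean control signal, in both duplicate plates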;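 note: plate controls were acetylcholine ECmax control wells for no effect and buffer only wells for full effect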
# TRPC4/MOR mod = selectivity of TRPC6 modulators against mouse TRPC4; hit rate 69% among 2,400; HEK293 TRPC4/mu-opioid, membrane potential fluorescence; shares compounds with TRPC6 inhibitor; percent change from control (negative = decrease, positive = increase), % at 10 µM;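 active = membrane potential signal moved up or down beyond 5 SD of buffer control wells, in both duplicate plates, actives on both sides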;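 note: plate controls were assay buffer wells for no effect and DAMGO maximal-effect wells for full effect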
# TRPC4/MOR inh 2 = second selectivity test of TRPC6 modulators against mouse TRPC4 | shares compounds with TRPC6 inhibitor | HEK293 TRPC4/mu-opioid, membrane potential dye fluorescence; stimulated with maximal-effect DAMGO | inhibition, % at 10 µM | hit rate 55% among 2,400;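 active = drop in membrane potential signal beyond 5 SD of the control wells in both duplicate plates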;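 note: TRPC4 counter screen for TRPC6 hits run under conditions tuned for TRPC6 not TRPC4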
# TRPC6 inh conf = confirmation of mouse TRPC6 inhibitors; hit rate 43% among 3,300; inhibition, % at 10 µM; HEK293-TRPC6, membrane potential dye, ACh-evoked depolarization; shares compounds with TRPC6 inhibitor; AID 488960;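 active = fluorescence ratio falls more than 5 SD below the full-stimulation control mean, in both duplicate runs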;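 note: integrated fluorescence ratio of peak minus minimum over baseline after agonist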
# TRPC6 act conf = confirmation of mouse TRPC6 activators; shares compounds with TRPC6 inhibitor; HEK293-TRPC6 membrane potential dye fluorescence, FDSS; activation, % at 10 µM; hit rate 11% among 2,800; AID 488961;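 active = ratio signal rise beyond 5 SD above unstimulated control wells' mean, seen in both duplicate runs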;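 note: plate controls were buffer EC0 wells for no effect and acetylcholine ECmax response for full effect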
# * marks the source's active call; other numbers are inactive results; i = inactive; · = no result given; + = active, no number. Shown are actives, neighbours in structure and some others; about 2.3% of the full set was active somewhere.
SMILES,TRPC4 potent,TRPC6 act,TRPC4 block,TRPC6 inhibitor,TRPC4 act,HEK293 MPD ctr-2,HEK293 MPD ctr 2-2,TRPC4/MOR mod,TRPC4/MOR inh 2,TRPC6 inh conf,TRPC6 act conf,others
Cc1ccc(C)c(Nc2nc(N)c3ccccc3n2)c1,i,i,i,-16*,i,·,·,·,·,90%*,i,TRPC4 spec 2=18%*;TRPC4 spec=-30%*;HEK293 MPD ctr 2-1=-3.0%*;HEK293 MPD ctr-1=-269%*
COc1ccccc1Nc1nnc(SCC(=O)N2CCCC2=O)s1,i,i,i,-5.1*,i,i,i,i,i,i,i,
COc1ccc(NC(=S)N2CCCN(Cc3cccc(Cl)c3)C2)cc1,i,i,i,i,i,·,·,·,·,·,·,
O=Cc1c(SCCO)nc2ccccn2c1=O,i,i,i,i,i,·,·,·,·,·,·,
COc1ccc(Cl)cc1Nc1nc(N)c2ccccc2n1,i,i,i,-11*,i,·,·,·,·,81%*,i,TRPC4 spec 2=46%*;TRPC4 spec=-20%*;HEK293 MPD ctr 2-1=i;HEK293 MPD ctr-1=-185%*
O=C(NCc1n[nH]c(=O)c2ccccc12)C1CC(=O)N(c2ccc(Cl)cc2)C1 (centres undefined),i,i,i,i,i,·,·,·,·,·,·,
CC(Oc1ccc2cc(-c3ccccc3)c(=O)oc2c1)C(=O)NCC1CCC(C(=O)O)CC1 (centres undefined),i,i,i,i,i,·,·,·,·,·,·,
COc1cccc(-c2cccc(NC(=O)C3CCN(Cc4ccc(C)o4)CC3)c2)c1,i,i,i,-5.3*,i,128%*,i,18%*,44%*,i,·,
S=c1[nH]nc(-c2ccc(Cl)cc2Cl)n1-c1ccccc1,i,i,i,i,i,·,·,·,·,·,·,
O=C(O)c1c(N2CCCCC2)ccc([N+](=O)[O-])c1N1CCCCC1,i,i,i,i,i,·,·,·,·,·,·,
O=c1c2ccccc2oc2ccc(C#CC3(O)CCCCC3)cc12,i,i,i,i,i,·,·,·,·,·,·,
COC(=O)C1=NN(C(=O)c2cccc(Br)c2)C(O)(c2ccc(Cl)cc2)C1 (centres undefined),i,30*,i,i,100*,457%*,i,94%*,i,·,326%*,
CCOC(=O)Nc1ccc2c(c1)N(C(=O)N1CCN(C)CC1)c1ccccc1S2,i,i,i,-5.3*,i,i,i,i,36%*,i,i,
Cc1onc(-c2c(Cl)cccc2Cl)c1NC(=O)NN(C)C,i,i,i,i,i,·,·,·,·,·,·,
CCCN1C(=O)/C(=C/c2ccc(N3CCCC3)c(C)c2)NC1=S,i,63*,i,i,58*,670%*,i,226%*,i,i,136%*,
COc1ccc(/C=C2\C(=N)N3N=C(CC(=O)N4CCCCC4)SC3=NC2=O)cc1,i,12*,i,i,i,136%*,i,22%*,i,i,76%*,
N#CCn1c(CCl)nc2ccccc2c1=O,i,i,i,i,i,·,·,·,·,·,·,
Cc1ccc(C)c2c(N)c3c(nc12)CCCCC3 (tested in a mixture with another compound),i,i,-7*,-5.8*,i,-118%*,i,-22%*,i,i,i,
O=C1c2ccccc2C(=O)c2c1cccc2N1CCOCC1,i,i,i,i,i,·,·,·,·,·,·,
CCN(CC)CCOc1ccc(/C(=C(\Cl)c2ccccc2)c2ccccc2)cc1,i,i,i,i,i,·,·,·,·,·,·,
Cc1ccc(Nc2nc(-c3sc(N)nc3C)cs2)cc1,i,i,i,-7.7*,i,·,·,·,·,i,i,TRPC4 spec 2=i;TRPC4 spec=-11%*;HEK293 MPD ctr 2-1=i;HEK293 MPD ctr-1=-237%*
CC(NC(=O)c1ccc(F)cc1)c1ccc2c(c1)CCCC2 (centres undefined),i,i,i,-6.1*,i,i,i,i,i,i,i,
CCCN1CCN(c2nc(-c3cccs3)nc3ccccc23)CC1,i,i,i,-6.1*,i,-64%*,i,-15%*,52%*,i,i,
COc1ccccc1N1N=C(c2ccc([N+](=O)[O-])cc2)CC1c1ccccc1 (centres undefined),i,13*,i,i,i,i,i,23%*,i,i,44%*,
COc1ccc2c(c1)Sc1ccccc1N2CCN(C)C,i,i,i,-5.1*,50*,i,i,39%*,82%*,52%*,i,
CCN(CC)c1ccc(-c2sc(Nc3ccccc3)n[n+]2-c2ccc(F)cc2)cc1,i,19*,i,i,i,+,i,204%*,i,i,226%*,
CCN(CC)C(=O)c1csc(Nc2ccc(C)cc2)n1,i,i,i,-5.8*,i,i,i,i,i,i,i,
